# A selection: hits, their analogues and other compounds. The true share with any hit is near 2.5%.
# UCH37 inh: inhibitors of human UCH37 deubiquitinase, primary screen, biochemical, Ub-AMC cleavage, fluorescence | Ubiquitin carboxyl-terminal hydrolase isozyme L5 (Homo sapiens), Q9Y5K5 | purified proteasome/UCH37 | inhibition, % (test concentration not listed) | actives 0.33% (n = 330,000);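 active = mean inhibition over replicate wells above about 20%, limit read from the data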;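 also: 0% = compound-free wells with enzyme and 100% = wells lacking proteasome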
# Target sequence (Q9Y5K5 whole entry, looked up): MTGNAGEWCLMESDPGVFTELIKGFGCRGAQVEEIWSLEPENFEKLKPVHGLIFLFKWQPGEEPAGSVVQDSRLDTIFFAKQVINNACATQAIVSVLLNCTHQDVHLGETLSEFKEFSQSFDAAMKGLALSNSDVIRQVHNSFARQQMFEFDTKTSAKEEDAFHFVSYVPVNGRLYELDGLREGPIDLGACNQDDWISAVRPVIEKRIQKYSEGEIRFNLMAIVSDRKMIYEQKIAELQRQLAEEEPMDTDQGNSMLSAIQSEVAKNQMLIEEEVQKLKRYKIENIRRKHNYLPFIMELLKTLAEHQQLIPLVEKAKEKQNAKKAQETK
#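 assay system = human UCH37 enzyme supplied as purified proteasome complex | amount = proteasome at 0.15 nM in the dispensed enzyme solution | schedule = 30 min compound-proteasome preincubation then 25 min substrate reaction, room temperature | measured by = fluorescence, ex 355 nm, em 460 nm | benchmarks = no-proteasome wells (full inhibition) and compound-free wells (no inhibition)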
# MEKK3 PB1 HTS: modulators of MEKK3-MEK5 PB1 binding, primary screen, biochemical, wildtype MEKK3, multiplex bead flow cytometry, Alexa488-MEK5; Mitogen-activated protein kinase kinase kinase 3 (Homo sapiens), Q99759; bead-based flow cytometry, Alexa488-MEK5 binding to MEKK3; actives lie on both sides; 0 = blocked by unlabeled MEK5, 100 = vehicle; binding response (% of control), % at 10 µM; actives 1.4% (n = 290,000); AID 1529, 2009;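 active = binding response more than 3 SD above or below the average of its plate-row segment, actives on both sides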;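 also: Alexa488 bead fluorescence after subtracting the streptavidin-only scavenger bead signal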
# MEKK2 WT-MEK5: modulators of MEK5 binding to wildtype MEKK2, primary screen, biochemical, multiplex bead flow cytometry, Alexa488-MEK5; Mitogen-activated protein kinase kinase kinase 2 (Homo sapiens), Q9Y2U5; Alexa488-MEK5 binding to MEKK2 WT; actives lie on both sides; binding response (% of control), % at 10 µM; actives 1.1% (n = 290,000); in the data active = binding response below about 67% or above about 130%
# MEKK2mut PB1 HTS: MEK5 binding signal on mutant MEKK2 PB1, primary screen, biochemical, multiplex bead flow cytometry, Alexa488-MEK5 | Alexa488-MEK5 binding to MEKK2 mutant | percent response, % at 10 µM | AID 1530, 2009 | actives 0.35% (n = 290,000); in the data active = percent response above about 24%, passing the limit was not always enough
# T cell modulator: modulators of CD8 T cell-vesicle binding, primary screen, mouse 2C CD8+ T cells, flow cytometry; 2C CD8+ T cell-vesicle binding; hits give low values; response (vesicle binding), % at 7 µM; actives 0.068% (n = 330,000); AID 2052, 2009;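 active = response, share of CD8 T cells binding vesicles, and their 90th percentile fluorescence all below set limits, cut at about 80% in these data, passing the limit was not always enough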;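 also: values below 100% mean blocked vesicle binding to the CD8+ T cells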
#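 Material: 2C TCR transgenic mouse naive CD8+ T cells, MACS-purified. Also added: QL9-charged Drosophila Ld/ICAM-1/B7-1 vesicles. Timing: binding 1.5 h at 37 °C. Measured by: high-throughput flow cytometry with anti-B7-1 and anti-CD8 staining. Read-out: percent CD8+ FL2 mean versus row control. Controls: Unloaded micro-vesicles (low), QL9 vesicles with 0.7% DMSO (high).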
# Rce1 inh: yeast Rce1p protease inhibitors, primary screen, biochemical, fluorescence, cell-free homogeneous; CAAX prenyl protease 2 (Saccharomyces cerevisiae (strain ATCC 204508 / S288c)), Q03530; yeast membranes, quenched prenylated peptide cleavage fluorescence; calls only; actives 0.27% (n = 290,000); AID 2563, 2010;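 active = fall in fluorescence gain of 50% or more versus controls, with final raw signal at or below 3038400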;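 also: plate controls were neutral control wells for no effect and wells lacking membranes for full effect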
# Starred values were filed as active, the others as inactive; i = inactive; · = no result given; + = active, no number; [ ] = remark or other dose.
SMILES,UCH37 inh,MEKK3 PB1 HTS,MEKK2 WT-MEK5,MEKK2mut PB1 HTS,T cell modulator,Rce1 inh
COc1cccc(/C=C/C(=O)OCC(=O)Nc2ccc(Cl)c(S(=O)(=O)N(C)C)c2)c1OC,-10.9,102.0,105.0,2.0,157.1,+
O=[N+]([O-])c1ccc(-c2ccc(/C=N/Nc3nc(NCc4ccccc4)nc(N4CCOCC4)n3)o2)cc1,·,99.0,14.0*,5.0,496.5,i
O=C(NCCCN1CCCCCC1)c1ccc2c(c1)NC(=O)C(N1CCOCC1)S2 (stereo not drawn),22.5*,102.0,129.0,10.0,250.0,i
CC(C)N1CCc2c(sc(NC(=O)c3ccc4ccccc4c3)c2C(N)=O)C1,-18.7,103.0,134.0*,14.0,306.8,i
CCN1CCN(C2=CC3=CC(=C(C#N)C#N)CCC3CC2)CC1 (stereo not drawn),32.3*,85.0,79.0,-44.0,·,·
Oc1ccc(C(Cc2ccccn2)=NNc2ccccc2)c(O)c1,1.7,·,·,·,·,·
C/C(=N\NC(=S)Nc1cccc(C)c1)c1ccccc1,·,102.0,101.0,6.0,459.3,i
CCOc1cccc(-c2c(C(=O)N/N=C/c3cccs3)nnn2-c2nonc2N)c1,·,97.0,96.0,-11.0,519.4,+
S=C1Cc2ccccc2N1,81.2*,86.0,80.0,-31.0,·,i
NC(=O)c1nsc(C(=O)N(c2cccc(F)c2)C(C(=O)NC2CCCC2)c2ccco2)c1N (stereo not drawn),-35.2,1.0*[inhibitor],0.0*[inhibitor],-37.0,181.2,i
NS(=O)(=O)c1ccc(N/N=C/c2cn(-c3ccccc3)nc2-c2cccs2)cc1,·,101.0,116.0,8.0,367.1,+
CC(=O)C(=NNc1cccc(Cl)c1)Sc1nnc(C(O)c2ccccc2)n1-c1ccccc1 (stereo not drawn),0.7,·,·,·,·,·
CC(=NOCc1ccc(Br)cc1)c1ccccn1,0.4,·,·,·,·,·
COc1ccccc1OCC(=O)NN=C/C=C/c1ccc([N+](=O)[O-])o1,0.6,·,·,·,·,·
Cc1nn(C(C)C(=O)NCCCN2CCCCCC2)c(=O)c2c1sc1ccccc12 (stereo not drawn),-1.7,107.0,162.0*,27.0*,285.8,i
Cc1ccc(S(=O)(=O)N2CCC(C(=O)Nc3cc(C(F)(F)F)ccc3N3CCOCC3)CC2)cc1C,3.9,·,·,·,47.7*,i
CCc1ccc(OCC(=O)O/N=C(\N)Cc2ccc([N+](=O)[O-])cc2)cc1,6.1,102.0,98.0,-2.0,482.0,i
CCCCOc1ccc(C)cc1CN(CCO)CCO,2.3,93.0,94.0,-2.0,481.6,i
CS(=O)(=O)Nc1ccccc1C(=O)Nc1cc(Cl)cc(Cl)c1,-86.9,108.0,108.0,8.0,361.7,i
CCNc1nc(NCC)n2c(SCC(=O)O)nnc2n1,34.1*,101.0,103.0,7.0,298.7,i
O=C1CC(c2nc3ccccc3[nH]2)CN1Cc1ccccc1 (stereo not drawn),6.7,105.0,106.0,3.0,46.8*,i
CC(C)NC(=O)c1sc2nc(-c3cccs3)cc(-c3cccs3)c2c1N,-7.9,99.0,83.0,-11.0,267.2,i
Fc1ccccc1C=Nn1cc(-c2ccccc2)[nH]c1=S,-0.4,·,·,·,·,·
CCCCC[n+]1cccc2c3ccccc3ccc21,-264.3,94.0,96.0,-6.0,169.1,+
Nc1nnc(SCCOc2ccc(Br)cc2)s1,2.3,100.0,97.0,-2.0,0.0*,i
COc1ccc(C=NNC(=O)c2ccc(OC)c(OC)c2)cc1COc1c(F)c(F)c(F)c(F)c1F,4.3,·,·,·,·,·
COc1cccc(N2CCN(c3ncnc4c3[nH]c3ccc(F)cc34)CC2C)c1 (stereo not drawn),-2.2,109.0,164.0*,21.0,141.8,i
COc1cccc(C2C3=C(CC(C)(C)CC3=O)OC(N)=C2[N+](=O)[O-])c1 (stereo not drawn),7.4,99.0,105.0,2.0,314.0,i
Cc1cc(NN=Cc2cccc(Cl)c2)nc(NCc2ccccc2)n1,2.6,·,·,·,·,·

# Compound activity (PubChem BioAssay)
